Data on 21 molecules can be found in ChEMBL document CHEMBL1123007, “New antiarrhythmic agents. N-aryl-8-pyrrolizidinealkanamides” (J Med Chem, 1985).

In data set [1] the test system is Mus musculus. As to the kind of experiment: Antiarrhythmic activity evaluated in mouse after subcutaneous administration. The class given is functional. The settings on record: Heart, sc. The essentials:
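Male DDY mice (18-22 g), groups of 10, dosed s.c. at 0.1 mL/10 g body weight, three to four doses per compound. ED50 (dose protecting 50% from fibrillation) by Litchfield-Wilcoxon, with 95% confidence limits.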

Data set [2] in a line: Ratio of LD50 to ED50 evaluated for its antiarrhythmic potency. It is filed as functional, Heart.
Data set [3] can be described thus: Potency of the drug was evaluated by comparison with Lidocain; potency = ED50 of Lidocaine /ED50 of compound. The class given is functional.
Data set [4] in a line: Potency of the drug was evaluated by comparison with Lidocain; potency = ED50 of Lidocaine /ED50 of compound. The class given is functional.
In data set [5] the test system is Mus musculus. Briefly: Antiarrhythmic activity evaluated in mouse after subcutaneous administration; No effect. The class given is functional, organism-based. Conditions: Heart.
Data set [6] in a line: Acute toxicity was determined in mice. The settings on record: mouse, in vivo. It is filed as organism-based.

Activity calls are given as the source filed them. No cut-off for these calls is given here.

In turn, `O=C(CC12CCCN1CCC2)Nc1ccccc1Cl` registered an ED20 in the data set on Mus musculus [1] of 100 mg/kg.
For `Nc1ccccc1NC(=O)CC12CCCN1CCC2`, it took a dose of 100 mg/kg to reach the 50% effect level in the data set on Mus musculus [1] (ED50). For the same molecule, in data set [2], the Ratio is 6.33. In data set [3], the Potency was determined as 0.9.
Regarding `Cc1ccc(NC(=O)CC23CCCN2CCC3)cc1C`, the Potency in data set [4] is 0.47. Also, the Ratio in data set [2] was 7.36.
As to `COc1ccc(OC)c(NC(=O)CC23CCCN2CCC3)c1`, the Potency in data set [4] was 0.44. Moreover, the Ratio in data set [2] is given as 2.26.
Regarding `Cc1cc(C)cc(NC(=O)CC23CCCN2CCC3)c1`, in data set [4], the Potency stood at 0.69. In addition, in data set [2], the Ratio was found to be 6.83.
`COc1ccccc1NC(=O)CC12CCCN1CCC2` returned an ED40 in the data set with Mus musculus [1] of 100 mg/kg.
Take `O=C(CC12CCCN1CCC2)Nc1ccccc1Br`: in data set [4], the Potency was found to be 0.76. In data set [2], the Ratio is given as 7.54.
In data set [4], `CCN(CC)CC(=O)Nc1c(C)cccc1C` [LIDOCAINE] had a Potency of 1. Further, in the data set with Mus musculus [1], the ED50 (as a rule, the midpoint of the dose-response relation) is 29 mg/kg.
In data set [4], `Cc1cccc(NC(=O)CC23CCCN2CCC3)c1C` had a Potency of 0.56. For the same molecule, the Ratio in data set [2] was found to be 7.33.
As to `O=C(CC12CCCN1CCC2)Nc1ccccc1`, the ED50 result with Mus musculus [5] was “inactive”.
The molecule `Cc1cccc(C)c1NC(=O)CC12CCCN1CCC2` yielded a Potency in data set [4] of 1.51.
Turning to `Cc1ccccc1NC(=O)CC12CCCN1CCC2`, the ED40 with Mus musculus [1] was 100 mg/kg.
For the molecule `O=C(CC12CCCN1CCC2)Nc1c(Cl)cccc1Cl`, the ED20 in the data set with Mus musculus [1] was found to be 100 mg/kg.
In data set [4], `CCc1cccc(CC)c1NC(=O)CC12CCCN1CCC2` displayed a Potency of 1.41. Also, the Ratio in data set [2] is reported as 9.93.
On to `Nc1ccc(NC(=O)CC23CCCN2CCC3)cc1`, for which, in data set [6], the LD50 (commonly the dose at which mortality reaches 50%) turned out to be 12 mg/kg.
In data set [4], `COc1ccc(NC(=O)CC23CCCN2CCC3)cc1` returned a Potency of 0.6. Moreover, in data set [2], the Ratio worked out at 4.8.
The molecule `Cc1cc(C)c(NC(=O)CC23CCCN2CCC3)c(C)c1` showed a Potency in data set [4] of 1.22. For the same molecule, in data set [2], the Ratio is 9.09.
Take `Cc1ccc(C)c(NC(=O)CC23CCCN2CCC3)c1`: the Potency in data set [4] was 0.5. Further, the Ratio in data set [2] is listed as 5.56.
In data set [6], `Cc1cccc(C)c1NC(=O)C12CCCN1CCC2` gave an LD50 of 603 mg/kg. This molecule yielded an ED20 in the data set on Mus musculus [1] of 100 mg/kg.
In turn, `Cc1ccc(NC(=O)CC23CCCN2CCC3)cc1` displayed an ED20 in the data set with Mus musculus [1] of 100 mg/kg.
On to `COc1cccc(NC(=O)CC23CCCN2CCC3)c1`, for which the ED40 in the data set on Mus musculus [1] was determined as 100 mg/kg.
